Measurements reported in publication PMC2077835 (Drug metabolism and disposition: the biological fate of …, 2006).

What was measured:
[1] = target: CYP2D6 (Homo sapiens, UniProt P10635); test: Inhibition of P450 activities by DB289: debrisoquine 4-hydroxylation; format: in vitro ADME; settings: 3.0 μM DB289, pooled HLMs 0.25 mg/ml
How it was run: (§1)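 Test compound (3.0 μM) was preincubated 0 and 15 min with pooled microsomes (0.25 mg/ml) and 2 mM NADPH (final concentrations). A P450-selective marker substrate was then added and marker activity measured. Reference selective chemical inhibitors were run for comparison (none for CYP4A11). Solvent-only controls.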

[2] = DB289 metabolism by heat-inactivated human liver microsomes; format: in vitro ADME; settings: 60°C for 90 s; data not shown
How it was run: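 Human liver microsomes were heated at 60°C for 90 s before incubation to inactivate flavin monooxygenase. Then used in standard NADPH incubations (pH 7.4 phosphate, MgCl2, 37°C) to test FMO contribution to substrate metabolism.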

[3] = target: T1, CYP2C9 (Homo sapiens, UniProt P11712); test: Inhibition of P450 activities by DB289: diclofenac 4′-hydroxylation; format: in vitro ADME; settings: 3.0 μM DB289, pooled HLMs 0.25 mg/ml
T1 sequence (P11712 whole entry): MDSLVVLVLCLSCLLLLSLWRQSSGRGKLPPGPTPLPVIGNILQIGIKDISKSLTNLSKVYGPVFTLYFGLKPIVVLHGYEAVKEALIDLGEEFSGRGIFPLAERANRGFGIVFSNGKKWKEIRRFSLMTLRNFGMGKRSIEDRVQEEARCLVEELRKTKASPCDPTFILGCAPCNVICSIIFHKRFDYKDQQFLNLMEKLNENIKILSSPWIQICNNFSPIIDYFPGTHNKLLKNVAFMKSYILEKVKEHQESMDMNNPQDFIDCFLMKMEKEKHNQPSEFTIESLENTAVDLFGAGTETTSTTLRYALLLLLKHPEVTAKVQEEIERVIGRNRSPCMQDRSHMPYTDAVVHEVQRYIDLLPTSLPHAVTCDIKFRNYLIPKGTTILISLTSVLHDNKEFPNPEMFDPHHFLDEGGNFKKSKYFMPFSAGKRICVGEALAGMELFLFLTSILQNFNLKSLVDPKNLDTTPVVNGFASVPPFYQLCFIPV
How it was run: as §1

[4] = target: recombinant human CYP2C18 (Homo sapiens, UniProt P33260); test: DB289 consumption by recombinant CYP2C18; format: in vitro ADME; settings: 3.0 μM DB289, 50 pmol/ml P450, 15 min
recombinant human CYP2C18, sequence (P33260 26-490): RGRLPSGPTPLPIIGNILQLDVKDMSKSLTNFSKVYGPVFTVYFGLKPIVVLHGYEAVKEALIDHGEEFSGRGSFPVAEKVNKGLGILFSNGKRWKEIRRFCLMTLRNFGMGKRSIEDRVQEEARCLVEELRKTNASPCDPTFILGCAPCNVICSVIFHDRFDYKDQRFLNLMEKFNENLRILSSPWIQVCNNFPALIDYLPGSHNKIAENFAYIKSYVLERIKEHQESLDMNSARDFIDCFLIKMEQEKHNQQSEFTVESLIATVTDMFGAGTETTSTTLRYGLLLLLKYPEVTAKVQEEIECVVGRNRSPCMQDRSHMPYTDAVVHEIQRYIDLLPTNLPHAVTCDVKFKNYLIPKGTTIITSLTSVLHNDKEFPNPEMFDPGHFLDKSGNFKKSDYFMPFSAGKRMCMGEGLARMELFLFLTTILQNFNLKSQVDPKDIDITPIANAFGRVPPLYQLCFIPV

[5] = Kinetics of M1 formation by pooled HLMs; format: in vitro ADME, human
How it was run: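 Initial-rate conditions (<20% substrate consumption). Pooled microsomes at 0.02 mg/ml with substrate from 0.05 μM upward, in 250 μl. Equilibrated 5 min at 37°C, started with NADPH, run 3 min. M1 measured by LC/MS/MS. Mean of duplicates fitted to Michaelis-Menten by nonlinear regression, with an Eadie-Hofstee plot; CLint = Vmax/Km.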

[6] = target: CYP4A11 (Homo sapiens, UniProt Q02928); test: Inhibition of P450 activities by DB289: lauric acid 12-hydroxylation; format: in vitro ADME; settings: 3.0 μM DB289, pooled HLMs 0.25 mg/ml
CYP4A11, sequence (Q02928 5-519): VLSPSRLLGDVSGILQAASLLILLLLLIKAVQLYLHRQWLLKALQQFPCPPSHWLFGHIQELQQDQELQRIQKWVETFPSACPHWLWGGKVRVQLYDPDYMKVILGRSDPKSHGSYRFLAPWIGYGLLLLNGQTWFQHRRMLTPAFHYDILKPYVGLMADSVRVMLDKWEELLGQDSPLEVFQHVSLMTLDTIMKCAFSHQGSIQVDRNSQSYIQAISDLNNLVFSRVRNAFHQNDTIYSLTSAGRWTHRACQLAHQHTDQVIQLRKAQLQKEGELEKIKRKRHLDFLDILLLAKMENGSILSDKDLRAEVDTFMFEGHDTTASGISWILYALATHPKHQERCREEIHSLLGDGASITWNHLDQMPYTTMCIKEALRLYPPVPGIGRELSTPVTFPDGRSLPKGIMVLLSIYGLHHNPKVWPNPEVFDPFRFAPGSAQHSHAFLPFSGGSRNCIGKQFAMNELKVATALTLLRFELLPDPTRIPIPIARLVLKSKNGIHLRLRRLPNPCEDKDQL
How it was run: as §1

[7] = Incubation of DB289 with pooled human liver microsomes; format: in vitro ADME; settings: 15 μM DB289, 0.2 mg/ml HLMs, NADPH
How it was run: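 Pooled liver microsomes (50 donors, mixed gender) at 0.2 mg/ml with 15 μM substrate in a 1 ml mix, equilibrated 5 min at 37°C, then started with NADPH. Aliquots taken at 0, 5, 15, 30 and 120 min into ice-cold acetonitrile. LC/UV at 359 nm against an external 0.1–15 μM calibration; metabolites identified by retention time versus synthetic standards. Single determination; controls lacked NADPH, protein or substrate.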

[8] = target: T1, CYP2C9; test: DB289 consumption by recombinant CYP2C9; format: in vitro ADME; settings: 3.0 μM DB289, 100 pmol/ml P450, 15 min
How it was run: (§2)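 Baculovirus-insect-cell Supersomes coexpressing human P450 with NADPH-P450 reductase; the CYP2E1 enzyme also had cytochrome b5. 3.0 μM substrate, 50 pmol/ml P450 (100 pmol/ml for CYP2C8 and CYP2C9), in 100 mM phosphate pH 7.4 with 3.3 mM MgCl2 and 1 mM NADPH, 37°C, 15 min. Quenched in ice-cold acidified acetonitrile with deuterated internal standard, then LC/MS/MS. Percent consumed relative to 0 min; control Supersomes; duplicates.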

[9] = target: recombinant human CYP2B6 (Homo sapiens, UniProt P20813); test: DB289 consumption by recombinant CYP2B6; format: in vitro ADME; settings: 3.0 μM DB289, 50 pmol/ml P450, 15 min
recombinant human CYP2B6, sequence (P20813 whole entry): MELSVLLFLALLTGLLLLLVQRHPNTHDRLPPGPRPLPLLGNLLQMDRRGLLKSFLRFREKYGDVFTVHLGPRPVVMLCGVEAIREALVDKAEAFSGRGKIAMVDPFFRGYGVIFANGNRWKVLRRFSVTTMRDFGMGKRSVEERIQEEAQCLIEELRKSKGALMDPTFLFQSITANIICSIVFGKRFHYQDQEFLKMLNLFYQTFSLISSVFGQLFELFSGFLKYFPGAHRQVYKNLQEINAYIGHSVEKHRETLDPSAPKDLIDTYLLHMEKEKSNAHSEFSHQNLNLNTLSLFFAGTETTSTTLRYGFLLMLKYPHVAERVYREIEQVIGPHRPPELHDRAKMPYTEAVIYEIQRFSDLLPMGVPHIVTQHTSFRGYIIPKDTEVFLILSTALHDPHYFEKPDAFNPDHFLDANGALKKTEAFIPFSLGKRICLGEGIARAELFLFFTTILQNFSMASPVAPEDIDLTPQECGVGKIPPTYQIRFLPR
How it was run: as §2

[10] = target: recombinant human CYP1A2 (Homo sapiens, UniProt P05177); test: Kinetics of M1 formation by recombinant CYP1A2; format: in vitro ADME
recombinant human CYP1A2, sequence (P05177 2-516 limits assumed): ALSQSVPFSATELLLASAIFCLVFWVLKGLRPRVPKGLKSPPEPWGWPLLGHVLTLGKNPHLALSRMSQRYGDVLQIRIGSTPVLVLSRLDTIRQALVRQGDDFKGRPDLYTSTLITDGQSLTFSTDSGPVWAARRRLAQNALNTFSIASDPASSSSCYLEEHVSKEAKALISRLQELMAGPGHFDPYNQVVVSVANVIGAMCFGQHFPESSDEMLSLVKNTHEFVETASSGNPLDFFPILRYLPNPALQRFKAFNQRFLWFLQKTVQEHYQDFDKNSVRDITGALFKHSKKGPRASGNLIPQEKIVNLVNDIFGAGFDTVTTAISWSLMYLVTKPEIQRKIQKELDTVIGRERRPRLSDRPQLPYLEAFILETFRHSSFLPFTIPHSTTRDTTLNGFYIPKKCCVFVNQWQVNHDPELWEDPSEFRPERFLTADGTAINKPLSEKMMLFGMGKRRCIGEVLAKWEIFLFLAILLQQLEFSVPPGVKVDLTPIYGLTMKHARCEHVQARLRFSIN
How it was run: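 Recombinant P450 (10–50 pmol/ml) with substrate from 0.05 μM upward, under initial-rate conditions (<20% consumption). 250 μl at 37°C, started with NADPH after 5 min equilibration. Run times: 2 min for CYP1A1/1A2; 5 min for CYP1B1, 2J2 and 4F2; 15 min for CYP2C8, 4F3B and 4F12. M1 measured by LC/MS/MS. Mean of duplicates fitted to Michaelis-Menten; CLint = Vmax/Km.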

[11] = target: T2, recombinant CYP4F2 (Homo sapiens, UniProt P78329); test: DB289 consumption by recombinant CYP4F2; format: in vitro ADME; settings: 3.0 μM DB289, 50 pmol/ml P450, 15 min
T2 sequence (P78329 5-520): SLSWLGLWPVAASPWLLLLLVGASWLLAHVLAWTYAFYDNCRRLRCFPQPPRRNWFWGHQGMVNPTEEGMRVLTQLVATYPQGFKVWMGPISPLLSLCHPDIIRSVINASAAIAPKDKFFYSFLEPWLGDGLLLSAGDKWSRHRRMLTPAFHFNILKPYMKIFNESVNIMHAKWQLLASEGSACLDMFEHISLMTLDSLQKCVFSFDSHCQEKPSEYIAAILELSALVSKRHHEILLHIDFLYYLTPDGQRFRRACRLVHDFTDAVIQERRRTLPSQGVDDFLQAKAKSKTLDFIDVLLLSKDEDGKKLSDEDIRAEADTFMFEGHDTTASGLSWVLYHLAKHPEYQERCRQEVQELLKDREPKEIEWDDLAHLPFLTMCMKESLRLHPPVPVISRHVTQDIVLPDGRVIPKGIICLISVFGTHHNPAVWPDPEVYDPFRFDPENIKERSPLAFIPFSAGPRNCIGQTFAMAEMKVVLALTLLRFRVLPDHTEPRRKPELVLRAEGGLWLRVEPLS
How it was run: (§3)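 A second recombinant panel (Supersomes; the CYP2J2, CYP3A7 and CYP4F forms coexpressed with reductase and cytochrome b5). Each enzyme was incubated alone with 3.0 μM substrate and NADPH in pH 7.4 phosphate/MgCl2 at 37°C for 15 min. Acetonitrile quench with internal standard, centrifugation, LC/MS/MS. Percent consumed normalised to 0 min. Control Supersomes; means of duplicates.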

[12] = oral; ref Yeates, 2003; cited from earlier work
[13] = target: recombinant human CYP4F12 (Homo sapiens, UniProt Q9HCS2); test: DB289 consumption by recombinant CYP4F12; format: in vitro ADME; settings: 3.0 μM DB289, 50 pmol/ml P450, 15 min
recombinant human CYP4F12, sequence (Q9HCS2 whole entry): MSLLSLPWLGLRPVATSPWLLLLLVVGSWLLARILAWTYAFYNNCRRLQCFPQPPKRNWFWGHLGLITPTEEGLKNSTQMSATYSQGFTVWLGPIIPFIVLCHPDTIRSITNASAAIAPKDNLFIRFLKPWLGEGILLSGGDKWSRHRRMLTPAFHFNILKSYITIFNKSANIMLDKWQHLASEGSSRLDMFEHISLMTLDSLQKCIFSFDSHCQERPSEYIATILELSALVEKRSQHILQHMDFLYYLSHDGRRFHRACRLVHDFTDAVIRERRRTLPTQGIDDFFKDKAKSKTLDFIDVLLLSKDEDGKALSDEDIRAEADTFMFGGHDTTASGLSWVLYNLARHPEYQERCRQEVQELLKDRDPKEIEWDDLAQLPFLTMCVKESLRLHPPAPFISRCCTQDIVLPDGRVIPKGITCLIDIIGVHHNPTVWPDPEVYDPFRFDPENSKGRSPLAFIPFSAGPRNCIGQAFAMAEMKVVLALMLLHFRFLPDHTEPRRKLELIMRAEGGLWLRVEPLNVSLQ
How it was run: as §3

[14] = ref Fitzpatrick et al., 2004; cited from earlier work

CYP2D6, sequence (P10635 whole entry): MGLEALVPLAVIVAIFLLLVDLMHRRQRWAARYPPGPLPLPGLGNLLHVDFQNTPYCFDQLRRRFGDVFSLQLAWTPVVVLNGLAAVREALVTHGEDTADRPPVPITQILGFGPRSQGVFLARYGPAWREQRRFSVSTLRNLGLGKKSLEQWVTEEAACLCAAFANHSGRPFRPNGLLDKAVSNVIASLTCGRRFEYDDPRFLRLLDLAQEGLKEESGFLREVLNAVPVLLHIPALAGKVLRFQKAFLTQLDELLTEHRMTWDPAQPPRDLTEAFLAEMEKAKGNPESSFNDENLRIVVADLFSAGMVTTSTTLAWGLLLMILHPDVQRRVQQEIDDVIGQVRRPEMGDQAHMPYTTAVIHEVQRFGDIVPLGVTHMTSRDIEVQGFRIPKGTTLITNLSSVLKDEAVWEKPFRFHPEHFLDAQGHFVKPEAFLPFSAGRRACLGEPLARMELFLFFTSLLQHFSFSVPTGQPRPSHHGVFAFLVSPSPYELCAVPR

SMILES: CON=C(N)c1ccc(-c2ccc(-c3ccc(C(N)=NOC)cc3)o2)cc1 [DB289, 2,5-bis(4-amidinophenyl)furan-bis-O-methylamidoxime]
- inhibition of CYP2D6 activity [1]: minimal to no inhibition
- effect of heat inactivation of microsomes on DB289 metabolism [2]: did not impede DB289 metabolism
- inhibition of CYP2C9 activity [3]: 20−25%
- percentage of substrate consumed [4]: less than 5%
- Vmax ([5]; DB289 O-demethylation in HLMs): 3770 pmol/min/mg protein
- Vmax ([5]; M1 formation, 0.02 mg/ml HLM, 3 min): 3.8 nmol/min/mg protein
- Vmax ([5]; M1 formation, 0.02 mg/ml HLM, 3 min, total P450): 10.5 nmol/min/nmol P450
- inhibition of CYP4A11 activity [6]: minimal to no inhibition
- half-life in pooled HLM [7]: 12 min
- time by which DB289 was completely consumed [7]: ≤ 120 min
- percentage of substrate consumed [8]: less than 5%
- percentage of substrate consumed [9]: less than 5%
- efficiency of CYP1A2 relative to CYP3A4, 2D6, 2E1, or 3A5 (intrinsic or maximal clearance) [10]: ≥ 300 fold
- percentage of substrate consumed [11]: 98%
- tolerability [12]: well tolerated, with no serious side effects
- percentage of substrate consumed [13]: 10%
- plasma protein binding [14]: high plasma protein-binding
